High-throughput results as filed in PubChem BioAssay.
AHR act – human AHR activation | P35869 | AHR-responsive luciferase reporter cells, luminescence | activation, % at 5 µM | actives 2.5% (n = 320,000) | AID 2796; in the data active means activation above about 47%;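 further: 0% = vehicle wells and 100% = reference agonist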
MC4R ag barr – agonists of human melanocortin 4 receptor (MC4R) beta-arrestin; P32245; U2OS MC4R beta-arrestin complementation, luminescence; percent of melanotan II response, DMSO zero; activation, % at 8.9 µM; actives 0.98% (n = 360,000);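 active means activation above a per-plate cutoff, the mean activation of sample wells on that plate plus 3 SD, cut at about 8% in these data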
MC4R antag cAMP – antagonists of human melanocortin 4 receptor (MC4R); MC4R-expressing cells, MTII-stimulated cAMP, LANCE TR-FRET; inhibition, % at 6.5 µM; actives 0.48% (n = 360,000); AID 540295;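 active means inhibition above its plate's cutoff, the mean of tested wells on that plate plus 3 SD, cut at about 29% in these data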;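 further: 0% = Melanotan II alone and 100% = Melanotan II plus saturating MCL0020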
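material = U2OS cells stably expressing human melanocortin 4 receptor (MC4R) | also added = Melanotan II challenge | dosing = single nominal compound dose of 6.5 µM | detection = TR-FRET with Eu-cAMP and labeled anti-cAMP, 671 nm | replication = singlicate | timing = compound 30 min, challenge 1 h, detection 1 h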
GAA850 FXN act – frataxin GAA850 promoter activation | HEK293 lucGAA850 FXN promoter luciferase reporter, 24 h; percent of 10 µM SAHA response | activation, % at 6 µM | actives 0.56% (n = 360,000) | AID 540364;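 active means activation above the average of all compounds screened plus 3 SD, cutoff fixed separately per campaign, cut at about 7.5% in these data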;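 further: 0% = DMSO wells and 100% = 10 µM SAHA wells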
m5-HT2A agonist – activates the mouse 5-HT2A serotonin receptor. P35363. CHO-K1 mHTR2A beta-arrestin complementation, luminescence; percent of 30 µM serotonin response. activation, % at 7.6 µM. actives 0.66% (n = 360,000). AID 624169;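 active means activation above a run cutoff, the mean activation of all tested compounds plus 3 SD, cut at about 14% in these data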;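 further: 0% = plate median of compound wells and 100% = 30 µM serotonin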
Target sequence (P35363 whole entry, looked up): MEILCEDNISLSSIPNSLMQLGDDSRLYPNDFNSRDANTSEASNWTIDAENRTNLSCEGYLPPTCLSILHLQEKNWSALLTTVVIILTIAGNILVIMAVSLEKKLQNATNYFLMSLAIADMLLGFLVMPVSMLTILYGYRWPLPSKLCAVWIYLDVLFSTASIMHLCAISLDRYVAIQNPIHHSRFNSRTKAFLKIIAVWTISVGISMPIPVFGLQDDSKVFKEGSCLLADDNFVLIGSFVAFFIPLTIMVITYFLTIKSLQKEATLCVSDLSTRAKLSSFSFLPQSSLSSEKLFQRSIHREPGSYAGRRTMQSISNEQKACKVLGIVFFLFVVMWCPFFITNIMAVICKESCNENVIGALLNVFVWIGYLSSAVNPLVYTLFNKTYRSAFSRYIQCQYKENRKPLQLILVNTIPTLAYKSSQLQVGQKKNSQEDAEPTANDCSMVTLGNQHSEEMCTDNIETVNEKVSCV
AHR act cf – human AHR activation, confirmation | shares compounds with AHR act | activation, % at 9 µM | AID 2845 | human cells, AHR-responsive luciferase reporter, luminescence | actives 87% (n = 2,300); in the data active means activation above about 49%;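 further: HepG2 hepatoma cells carrying a DRE-driven firefly luciferase reporter; 0% = vehicle wells and 100% = reference agonist wells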
PXR counter – activates human PXR in AHR activator counter-screen; shares compounds with AHR act; cell-based PXR reporter, luciferase luminescence; activation, % at 11.6 µM; actives 88% (n = 2,300); in the data active means activation above about 11%;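 further: human hepatoma DPX-2 cells expressing full-length human PXR; 0% = DMSO and 100% = reference agonist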
The depositor's hits bear a star; . = no result shown. Sampled rows, rich in hits. Any-hit rate of the full collection: about 4.7%.

SMILES	AHR act	MC4R ag barr	MC4R antag cAMP	GAA850 FXN act	m5-HT2A agonist	AHR act cf	PXR counter
Cc1ccc(NCc2nc3ccccc3n2C)cc1C	103.3*	-0.3	10.8	2.5	1.3	126.7*	25.5*
CC(O)(CC(=O)CC(=O)c1ccccc1)c1ccccc1 (stereo not given)	.	0.9	5.0	1.2	-7.5	.	.
Cn1nnc2cc(NC(=O)Nc3ccccc3F)ccc21	.	-0.5	9.4	2.2	2.0	.	.
NC(c1csc(Nc2cc(NCCCO)ncn2)n1)c1ccccc1Cl (stereo not given)	.	0.1	-5.4	1.3	-1.8	.	.
CC(C)[C@H](NC(=O)c1ccccc1F)C(=O)Nc1ccc(F)c(F)c1	1.7	2.0	5.2	1.0	6.0	.	.
O=C(Nc1nc2c(s1)COc1ccccc1-2)c1cccs1	129.4*	1.0	23.4	0.9	-5.1	129.0*	16.2*
CC(C)CC(=O)Nc1ccc(C(=O)Cn2nc(C(=O)O)c3ccccc3c2=O)cc1	0.8	-1.0	8.9	6.8	4.6	.	.
CCOc1ccc2[nH]cc(C(=O)NCc3ccc(F)cc3)c(=O)c2c1	.	-0.9	-8.2	-0.8	0.1	.	.
CCCCn1c(N)c(N(Cc2ccccc2)C(=O)COc2ccccc2F)c(=O)[nH]c1=O	.	-3.4	3.3	-1.2	2.1	.	.
Cc1cc(C)nc(Nc2cccc3ccccc23)n1	131.1*	-1.0	1.8	-0.5	6.3	108.6*	19.4*
CNC(=S)N/N=C/c1cn(CCOc2ccccc2OC)c2ccccc12	80.3*	0.4	5.3	2.3	-3.7	61.9*	109.8*
CCCc1nc2oc3ccccc3c(=O)c2c(=O)n1-c1ccc(C)cc1	80.7*	-0.6	0.6	-3.2	-0.7	76.0*	67.8*
COc1ccc(/C=N/Nc2cc(C)nc(N3CCOCC3)n2)cc1	6.9	-0.5	4.8	5.5	-4.4	.	.
CCOc1ccc(CCNC(=O)COC(=O)c2c(C)nn(-c3ccccc3)c2C)cc1OCC	4.6	-4.3	-0.1	-3.8	0.6	.	.
COc1ccc(N=Nc2nc3cc(Br)c(Br)cc3n2C)c(OC)c1	83.1*	0.0	1.0	3.7	7.8	56.6*	18.4*
CNC(C)C#Cc1ccc2oc3cc(C)c(C)cc3c(=O)c2c1 (stereo not given)	-8.1	-0.8	3.3	5.8	-6.4	.	.
CC(C)CN(C(=O)COc1ccc([N+](=O)[O-])cc1)c1c(N)n(CC(C)C)c(=O)[nH]c1=O	-1.5	-1.0	21.2	-0.7	1.5	.	.
C/C(=N\N=c1/sc2ccccc2n1C)c1ccccn1	104.3*	-2.9	-4.9	2.3	-2.2	142.6*	25.5*
CCOC(=O)c1c(C)[nH]c(C)c1C(=O)CSc1nc2ccccc2n1CCC#N	99.3*	-2.1	-2.6	-1.3	12.1	4.7	78.6*
C=CCn1c(SCc2ccc(F)cc2)nc2c1c(=O)[nH]c(=O)n2C	0.5	0.6	4.0	23.3*	12.9	.	.
CCOC(=O)Cc1cc(-c2ccc(O)cc2)nc2ccc3ccccc3c12	101.5*	8.4*	-2.7	0.2	-2.0	91.8*	.
O=C(Nc1cccc(-c2cn3ccsc3n2)c1)c1ccccc1	81.7*	-0.6	17.2	-1.0	1.2	72.1*	14.0*
c1ccc(-c2nc3nc4ccccc4nc3n2Cc2ccco2)cc1	99.0*	-2.1	8.9	2.4	1.0	70.9*	20.3*
COC(=O)c1ccc(C(=O)OC)c(NC(=O)Cc2cccs2)c1	.	-0.4	3.7	-0.9	2.2	.	.
CC(C)(C)C(=O)Nc1cc2nn(-c3ccccc3)nc2cc1Cl	.	1.7	6.4	-15.2	-2.8	.	.
SMILES	AHR act	MC4R ag barr	MC4R antag cAMP	GAA850 FXN act	m5-HT2A agonist	AHR act cf	PXR counter
Cc1cccc2sc(NNC(=O)C3COc4ccccc4O3)nc12 (stereo not given)	94.5*	-0.8	1.5	2.2	-0.5	41.0	19.8*
Cc1[nH][nH]c(=O)c1N=Nc1ccc(S(N)(=O)=O)cc1	1.9	-1.6	-27.0	-1.0	-2.7	.	.
O=C(NCc1cccnc1)c1ccc(-c2cccc(Cl)c2Cl)o1	22.4	0.5	3.8	1.0	-7.2	.	.
CCC1(C)CN=C(c2ccccc2)NC1 (stereo not given)	.	-0.7	0.2	0.7	3.9	.	.
Cc1nc(-c2cccnc2)sc1C(=O)Nc1ccc(Cl)cc1	124.3*	-1.1	2.3	0.3	-6.3	111.9*	13.2*
CCN(CC)S(=O)(=O)c1cc(C(=O)N=c2sccn2C)ccc1OC	99.6*	-3.2	-2.8	0.1	-0.6	87.4*	125.4*
C=CCOC(=O)c1[nH]c2c(c1C)C(=O)CC(c1ccco1)C2 (stereo not given)	103.1*	.	.	.	.	22.6	195.2*
Oc1[nH]c2ccccc2c1N=Nc1ccccc1	46.0	-1.7	-4.7	6.4	5.6	.	.
CCn1ncc(-c2cc(C(=O)O)no2)c1C	80.4*	.	.	.	.	5.9	3.4
Fc1ccccc1/C=N/n1cc(-c2ccccc2)[nH]c1=S	86.6*	-3.6	-2.3	1.9	2.2	112.5*	45.0*
Cc1ccc(-c2nnc(OCc3cccnc3)c3ccccc23)cc1	20.8	-1.7	14.2	0.2	-1.4	.	.
Cc1cc(C)cc(NC(=O)NC(C)C2CCCO2)c1 (stereo not given)	14.5	1.9	2.7	2.3	9.2	.	.
Cc1nc(NCCCN2CCOCC2)c2cnn(-c3ccccc3)c2n1	.	-2.1	10.4	2.7	-9.6	.	.
C[C@H](O)[C@@H]1C(=O)N2CCc3c([nH]c4ccccc34)[C@@H]2C[C@@H]1N(C)C(=O)c1cc(Cl)cc(Cl)c1	.	.	.	.	1.2	.	.
O=S1(=O)CC(N2CCSCC2)CN1Cc1cn(Cc2cccc(C(F)(F)F)c2)nn1 (stereo not given)	.	.	.	.	7.0	.	.
CCOC(=O)C1=CCN(S(=O)(=O)c2ccccc2Br)C1c1cccc(F)c1 (stereo not given)	.	.	.	.	1.2	.	.
O=C(c1cn(-c2ccc(Cl)c(Cl)c2)nn1)C1CC1	84.0*	1.0	4.0	2.0	8.0	125.1*	28.9*
COc1ccccc1-n1nnnc1SCC(=O)Nc1ccc(C)c(N)c1	93.6*	-1.0	4.8	0.8	-3.6	80.9*	58.5*
CC1CCCCC1=NNC(=O)c1ccccc1 (stereo not given)	.	-1.4	-2.0	4.2	3.5	.	.
c1cnc2c(OCc3cn4cccnc4n3)cccc2c1	70.8*	-1.4	1.6	3.3	-4.6	.	.
CSc1ccc(C2Nc3ccccc3-c3cc(C)nn32)cc1 (stereo not given)	101.4*	0.5	4.4	-2.2	-4.9	100.1*	28.8*
COc1cc2[nH]c(=S)n(Cc3ccco3)c(=O)c2cc1OC	82.1*	-1.5	-0.3	1.4	-0.2	83.8*	71.8*
O=C(NCc1ccco1)c1cc(-c2ccc(F)cc2)on1	-2.8	1.3	-0.4	6.9	4.5	.	.
